Series [1] deals with Rattus norvegicus. Nature of the series: Antidyslipidemic activity in ZDF rat assessed as LDL/IgHDL level at 30 mg/kg for 9 days by FPLC analysis (reference value: 17.8 mg/dL). The series is classed as functional, Zucker.
Series [2] deals with Rattus norvegicus. In words: Antidyslipidemic activity in ZDF rat assessed as HDL level at 30 mg/kg for 9 days by FPLC analysis (reference value: 48.3 mg/dL). The class given is functional, Zucker.
The nature of series [3]: AUC (0 to 24 hrs) in Sprague-Dawley rat at 1 mg/kg, iv by LC-MS/MS analysis. The class given is ADME, organism-based. Set-up: dose 1 mg/kg, time < 24 hr, route intravenous. The conditions noted are these: in vivo. The essentials:
(§1)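 Sprague Dawley rats, Beagle dogs and Cynomolgus monkeys were dosed IV at 1 mg/kg (rat, dog) or 0.91 mpk (monkey) in 5% Solutol/5% EtOH in saline. Oral/nasogastric dosing was 3 mpk in 1.0% CMC/0.25% PS80/0.05% antifoam in purified water. Samples were processed to plasma and analysed by LC-MS/MS; values are mean ± SD, N=2-3.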

The nature of series [4]: Volume of distribution at steady state in Sprague-Dawley rat at 1 mg/kg, iv by LC-MS/MS analysis. The series is classed as ADME, organism-based. Conditions: in vivo, read-out: Vdss. The procedure, abridged: (§2)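 Intravenous dose given in 5% Solutol / 5% EtOH in saline (1 mg/kg rat and dog, 0.91 mpk monkey). Plasma samples collected and analyzed by LC-MS/MS; parameters reported as mean ± SD, N=2-3.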

Series [5] can be described thus: Tmax in Sprague-Dawley rat at 3 mg/kg, po by LC-MS/MS analysis. The series is classed as ADME, organism-based. Conditions: in vivo. The essentials: (§3)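 Oral/nasogastric dosing at 3 mpk in 1.0% CMC/0.25% PS80/0.05% antifoam in purified water. Plasma samples collected and analyzed by LC-MS/MS; parameters reported as mean ± SD, N=2-3.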
Series [6] has as its target T1, Progesterone receptor (Homo sapiens, UniProt P06401).
T1 sequence (P06401 whole entry): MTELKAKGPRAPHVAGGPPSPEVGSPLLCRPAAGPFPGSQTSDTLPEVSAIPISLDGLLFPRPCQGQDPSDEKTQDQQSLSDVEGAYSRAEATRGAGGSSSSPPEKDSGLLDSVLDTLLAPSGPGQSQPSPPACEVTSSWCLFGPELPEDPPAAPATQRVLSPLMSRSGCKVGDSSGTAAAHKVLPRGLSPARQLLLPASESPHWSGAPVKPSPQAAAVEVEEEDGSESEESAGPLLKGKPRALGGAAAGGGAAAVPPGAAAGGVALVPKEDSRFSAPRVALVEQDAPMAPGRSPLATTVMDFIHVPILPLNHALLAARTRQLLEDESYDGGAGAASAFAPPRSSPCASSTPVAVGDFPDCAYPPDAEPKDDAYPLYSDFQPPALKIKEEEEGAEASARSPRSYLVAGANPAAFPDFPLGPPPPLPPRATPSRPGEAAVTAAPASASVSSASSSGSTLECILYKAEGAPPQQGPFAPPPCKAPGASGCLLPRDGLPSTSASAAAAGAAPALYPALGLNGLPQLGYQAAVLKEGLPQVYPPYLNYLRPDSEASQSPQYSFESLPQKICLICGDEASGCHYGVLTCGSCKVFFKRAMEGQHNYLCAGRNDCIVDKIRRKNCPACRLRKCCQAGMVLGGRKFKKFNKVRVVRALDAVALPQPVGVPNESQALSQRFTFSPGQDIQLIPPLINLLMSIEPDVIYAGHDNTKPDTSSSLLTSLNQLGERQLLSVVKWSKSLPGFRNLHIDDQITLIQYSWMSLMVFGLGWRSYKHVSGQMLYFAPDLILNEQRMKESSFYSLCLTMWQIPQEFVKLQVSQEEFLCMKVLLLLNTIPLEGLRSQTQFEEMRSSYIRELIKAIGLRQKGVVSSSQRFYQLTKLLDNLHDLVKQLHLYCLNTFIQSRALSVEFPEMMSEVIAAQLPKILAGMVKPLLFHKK
In words: Agonist activity at progesterone receptor (unknown origin) expressed in HEK293 cells assessed as transcriptional activation. The class given is cell-based.

For series [7], the system named is Mus musculus. In words: Antidyslipidemic activity in western-diet fed mouse expressing LDL-receptor (-/-) assessed as decrease in triglyceride level at 1 mg/kg qd for a week administered via gavage by FPLC analysis. The class given is functional. Conditions: po.
Series [8] deals with Mus musculus. Nature of the series: Antidyslipidemic activity in western-diet fed mouse expressing LDL-receptor (-/-) assessed as decrease in triglyceride level at 3 mg/kg qd for a week administered via gavage […]. The series is classed as functional. Conditions: po. The procedure, abridged: (§4)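 Male LDLR null mice, six per group, were gavaged once daily for one week with compound (in situ sodium salt) or vehicle (5% Solutol, 5% EtOH, 1% wt/v CMC) at 5 mL/kg. On day 7 they were bled by cardiac puncture under CO2 anaesthesia. Serum cholesterol and triglycerides were measured enzymatically on a clinical chemistry analyser (mean ± SD, n=6). ED50 was obtained by nonlinear regression.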

In series [9] the test system is Mus musculus. In words: Antidyslipidemic activity in western-diet fed mouse expressing LDL-receptor (-/-) assessed as decrease in triglyceride level at 30 mg/kg qd for a week administered via gavage […]. The class given is functional. Conditions: po. The essentials: as §4
Series [10] deals with Mus musculus. Nature of the series: Antidyslipidemic activity in western-diet fed mouse expressing LDL-receptor (-/-) assessed as decrease in total cholesterol level at 30 mg/kg qd for a week administered via gavage […]. The series is classed as functional. The conditions noted are these: po. The procedure, abridged:
as §4

The subject of series [11] is Mus musculus. Nature of the series: Antidyslipidemic activity in western-diet fed mouse expressing LDL-receptor (-/-) assessed as decrease in very-low density lipoprotein level at 30 mg/kg qd for a week administered via gavage by FPLC analysis. The class given is functional. The conditions noted are these: po. The procedure, abridged:
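LDLR null male mice, six per group, were dosed by gavage once daily for one week (vehicle 5% Solutol, 5% EtOH, 1% wt/v CMC; 5 mL/kg). Serum was collected by cardiac puncture on day 7 under CO2 anaesthesia. Pooled serum from each treatment group was fractionated by FPLC to quantify VLDL and LDL.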

Series [12] is described as follows: Cmax in beagle dog at 3 mg/kg, po by LC-MS/MS analysis. Also noted: dose 3 mg/kg, route oral. The series is classed as ADME, organism-based, Canis lupus familiaris. The conditions noted are these: in vivo. The procedure, abridged:
as §1

Series [13] has as its system Rattus norvegicus. Nature of the series: Antidyslipidemic activity in ZDF rat assessed as LDL/IgHDL level at 3 mg/kg for 9 days by FPLC analysis (reference value: 17.8 mg/dL). The class given is functional, Zucker.
Series [14] in a line: Initial plasma concentration in beagle dog at 1 mg/kg, iv by LC-MS/MS analysis. The class given is ADME, organism-based, Canis lupus familiaris. The procedure, abridged: as §2
Series [15] can be described thus: AUC (0 to 24 hrs) in beagle dog at 3 mg/kg, po by LC-MS/MS analysis. The series is classed as ADME, organism-based, Canis lupus familiaris. Set-up: dose 3 mg/kg, time < 24 hr, route oral. The conditions noted are these: in vivo. The essentials: as §1
The nature of series [16]: Clearance in cynomolgus monkey at 0.91 mg/kg, iv by LC-MS/MS analysis. The conditions noted are these: in vivo. The series is classed as ADME, organism-based, Macaca fascicularis. The procedure, abridged: as §1
Series [17] is described as follows: Volume of distribution at steady state in cynomolgus monkey at 0.91 mg/kg, iv by LC-MS/MS analysis. The class given is ADME, organism-based, Macaca fascicularis. Conditions: in vivo, read-out: Vdss. The essentials: as §2
Series [18] is described as follows: Initial plasma concentration in cynomolgus monkey at 0.91 mg/kg, iv by LC-MS/MS analysis. The class given is ADME, organism-based, Macaca fascicularis. The procedure, abridged:
as §2

The nature of series [19]: Terminal half life in cynomolgus monkey at 3 mg/kg, po by LC-MS/MS analysis. The series is classed as ADME, organism-based, Macaca fascicularis. The conditions noted are these: in vivo, read-out: beta t1/2 (converted). The procedure, abridged: as §3
The nature of series [20]: Tmax in cynomolgus monkey at 3 mg/kg, po by LC-MS/MS analysis. The conditions noted are these: in vivo. The series is classed as ADME, organism-based, Macaca fascicularis. The procedure, abridged: as §3
Series [21] is described as follows: Half life in human at 75 to 600 mg. The series is classed as ADME, organism-based. The conditions noted are these: in vivo. The procedure, abridged:
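Healthy subjects (two cohorts of 9) received single oral doses in a double-blind, placebo-controlled, 2-cohort, 3-period dose-escalation study at one site. Doses covered 5 to 600 mg. Half-life was taken as the mean over the 75–600 mg range.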

Series [22] is described as follows: Cmax in rat at ED50 dose for lipid modulation. Conditions: in vivo. The class given is ADME, organism-based.

With `Cn1cc(C(=O)O)c2ccc(N3CCC(OCc4c(-c5c(Cl)cccc5Cl)noc4C4CC4)CC3)cc21` [TERN-101], the figures for the Activity in series [1], in [2] and in series [13] were 18.6 mg/dL, 94 mg/dL and 10.8 mg/dL, respectively. Moreover, the AUC(0-t) at 24 h in series [3] was found to be 577 ng·h/mL; in series [15] it was 4690 ng·h/mL. Moreover, the figures for the Vd in series [4] and in series [17] were 1.24 L/kg and 0.597 L/kg, respectively. In addition, the Tmax in series [5] worked out at 1.08 h; in [20], 3.33 h. In series [6], the 50% effective concentration (EC50) was > 10 µM. Also, in [7], the inhibition in vivo at 1 mg/kg was 25%. For the same molecule, the inhibition in vivo at 3 mg/kg in series [8] was 46%. The results for the inhibition in vivo at 30 mg/kg in [9], in series [10] and in series [11] were 83%, 83% and 98%, respectively. For the same molecule, the Cmax is 1240 ng/mL in [12] and 4.62 ng/mL in series [22]. Besides, the C0 in series [14] amounted to 1180 ng/mL; in series [18], 4220 ng/mL. The clearance in [16] was 6 mL/min/kg. Besides, the half-life in [19] was 9 h; in series [21], 16.9 h.

One may read the AUC(0-t) as exposure summed from dosing to a finite time, without extrapolation to infinity. A word on the Tmax: it is the time from dosing to the highest level. A word on the EC50: it is the midpoint of the concentration-response curve. A word on the inhibition in vivo: it is the share of the control response that was lost under treatment. Usually Cmax stands for the maximum level reached in the sampled fluid or tissue. As a reminder, the clearance is the rate of elimination divided by the concentration.

(Values after ChEMBL document CHEMBL3745677, “Discovery of 6-(4-{[5-Cyclopropyl-3-(2,6-dichlorophenyl)isoxazol-4-yl]methoxy}piperidin-1-yl)-1-methyl-1H-indole-3-carboxylic Acid: A Novel FXR Agonist for the Treatment of Dyslipidemia” (J Med Chem, 2015).)
